Compound activity: PubChem BioAssay, several laboratories
RAM network inh – blocks the yeast RAM network | S. cerevisiae dse1pr::URA3 reporter, 5-FOA growth OD615, 2 d; analog-sensitive cbk1-as2 kinase mutant strain | AID 868 | inhibition, % at 50 µM | 190,000 compounds, 1.8% hits;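 active means inhibition above a set limit, 3 SD over mean compound inhibition, cut at about 8.4% in these data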;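 further: 0% = DMSO-only wells with no growth and 100% = 10 µM 1-NA-PP1 full growth; inhibition rescues growth on 5-FOA so higher OD means more RAM inhibition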
NPY-Y2 antag – NPY-Y2 (human) receptor antagonism | NPY-Y2 expressing cells, antagonist mode | P49146 | 140,000 compounds, 0.99% hits | inhibition, % at 2.7 µM; in the data active means inhibition above about 17%;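 further: 0% = vehicle with agonist challenge and 100% = reference antagonist with challenge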
Target sequence (P49146 whole entry, looked up): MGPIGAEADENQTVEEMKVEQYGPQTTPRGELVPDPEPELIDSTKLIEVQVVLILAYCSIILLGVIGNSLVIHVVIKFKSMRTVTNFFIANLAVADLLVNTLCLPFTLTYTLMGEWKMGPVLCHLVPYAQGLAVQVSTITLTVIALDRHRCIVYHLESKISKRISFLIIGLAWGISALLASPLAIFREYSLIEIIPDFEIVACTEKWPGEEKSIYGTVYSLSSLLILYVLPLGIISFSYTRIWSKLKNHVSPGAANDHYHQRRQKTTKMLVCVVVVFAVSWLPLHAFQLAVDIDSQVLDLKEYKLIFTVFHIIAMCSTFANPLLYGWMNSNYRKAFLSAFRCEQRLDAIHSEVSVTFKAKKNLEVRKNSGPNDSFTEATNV
NPY Y1 blocker – antagonists of human neuropeptide Y receptor Y1; HEK293-CNG Y1 cells, membrane potential fluorescence; NPY at EC95, then isoproterenol; 200,000 compounds, 1% hits; P25929; AID 1040; inhibition, % at 3.6 µM;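 active means inhibition above the campaign mean inhibition of all tested compounds plus 3 SD, cut at about 20% in these data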;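 further: 0% = DMSO wells given NPY plus isoproterenol and 100% = isoproterenol alone without NPY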
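System: HEK293 cells with Y1 receptor plus CNG channel / Probe or stimulus: NPY 25 nM then isoproterenol 1 µM plus Ro 20-1724 25 µM / Compound: one concentration, 3.6 µM, in 0.4% DMSO / Schedule: compound incubation 1 h at room temperature, readout 45 min post-stimulation / Measured by: membrane potential fluorescence / Read-out: % inhibition of NPY effect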
NPY2 pot ag – human NPY-Y2 potentiation or agonism, primary screen | cells expressing NPY-Y2, potentiator/agonist read-out | activation, % at 3.6 µM | 220,000 compounds, 0.45% hits; in the data active means activation above about 27%;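 further: cells stimulated with NPY near EC25 plus isoproterenol at EC100; 0% = vehicle plus submaximal agonist and 100% = vehicle plus saturating agonist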
NPY-Y1 PAM-ag – human NPY-Y1 potentiation or agonism, primary screen; AID 1304; P25929; NPY-Y1 expressing cells, potentiator/agonist activation; 220,000 compounds, 0.37% hits; activation, % at 3.6 µM; in the data active means activation above about 33%, passing the limit was not always enough;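 further: cells stimulated with NPY at EC10 then isoproterenol at EC100; 0% = low agonist plus stimulus and 100% = saturating agonist plus stimulus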
WT yeast gro inh – growth inhibition of WT yeast, mitochondrial fusion screen. inhibition, % at 10 µM. 190,000 compounds, 2.1% hits. mitochondrial fusion phenotypic screen, WT strain. AID 1362; in the data active means inhibition above about 58%; tested in S. cerevisiae
Numbers without * were called inactive; nt = not tested or not shown. Hits are enriched below; roughly 4.9% of the tested compounds scored in any of these assays.

SMILES	RAM network inh	NPY-Y2 antag	NPY Y1 blocker	NPY2 pot ag	NPY-Y1 PAM-ag	WT yeast gro inh
Cn1c(C(O)C(O)c2ccccc2)nc2ccccc21 (configuration not stated)	4	nt	-5	6	9	-10
O=C(COc1ccccc1-c1ccccc1)N/N=C/c1ccccn1	11*	nt	4	3	8	39
N=c1c2c(n(Cc3ccccc3)c3c1CCC3)CCC2	2	-1	4	-5	14	71*
O=c1cccccc1NN=C1CCCCC1	nt	nt	nt	-4	1	nt
Cc1[nH][nH]c(=O)c1C(c1c(C)[nH][nH]c1=O)c1cn(Cc2ccccc2Cl)c2ccccc12	2	1	3	-19	10	63*
CC(=O)c1ccc(-c2ccc(C(=O)N3CCCc4ccccc43)o2)cc1	9.4*	nt	3	-10	1	44
Cc1cc(C(=O)CSc2ccc(F)cc2)cc(C)c1OC(=S)N(C)C	8.8*	-3	-4	17	3	16
COc1ccccc1C(=O)Nc1ccc(C(=O)O)cc1	2	0	-3	16	-1	-12
COc1ccc(C(=O)NCc2ccc3c(c2)OCO3)cc1S(=O)(=O)NCc1ccc(Cl)cc1	6	4	1	8	-26	-2
O=C(Nc1ccccc1)Nc1ccc(Cl)c([N+](=O)[O-])c1	0	0	-1	11	-4	82*
CCCN1C(=O)/C(=C/c2ccc(N3CCOCC3)cc2)NC1=S	6	nt	-5	18	13	25
CC(c1ccccc1)N(NC(=O)C(O)(c1ccccc1)c1ccccc1)C(=O)c1ccccc1 (configuration not stated)	4	31*	22*	3	3	0
CC(C)(CNc1ccc([N+](=O)[O-])cc1Cl)CNS(C)(=O)=O	0	-2	7	7	-15	-18
Cc1ccc(C2CC(C(F)(F)F)n3nc(C(=O)NCc4c(C)nn(C)c4C)c(Cl)c3N2)cc1 (configuration not stated)	1	3	-18	39*	48*	-12
CCC(=O)Oc1ccc(C(CC)C(CC)c2ccc(OC(=O)CC)cc2)cc1 (configuration not stated)	7	3	4	8	-14	-7
CN(CCNC(=O)c1cccc(N2CCCC2=O)c1)Cc1ccccc1	2	1	2	-6	18	-14
CCN1C(=O)/C(=C2\SC(=S)N(CCCOC)C2=O)c2ccccc21	9.5*	-1	-1	14	1	6
COc1ccccc1C(=O)Nc1sc(C(=O)N2CCCC2)c(C)c1C#N	8.5*	nt	-3	1	0	1
CN(C)CCNc1nc2sc3c(c2c(=O)n1CCc1ccccc1)CCCCC3	nt	nt	nt	-2	19	nt
O=C(/C(=C/c1ccc(Cl)cc1)c1nc2ccccc2[nH]1)c1cccs1	0	46*	23*	-9	-50	43
O=C(NNc1cccc(Cl)n1)Nc1ccccc1	1	4	-2	-3	12	27
Cc1nc(NC(=O)CC(C)C)sc1-c1csc(Nc2ccc(Cl)cc2)n1	7	0	6	15	40	81*
COCCCn1c(SCCc2ccccc2)nc2cc(OC)c(OC)cc2c1=N	-1	nt	7	-22	-19	37
COc1ccc(NC(=O)CSc2ccccc2)cc1S(=O)(=O)N1CCCCC1	5	2	0	0	-13	-6
COCCOC(=O)c1c(C)oc2ccc(OC(=O)c3ccc4c(c3)OCO4)cc12	10*	1	-2	-7	-8	24
SMILES	RAM network inh	NPY-Y2 antag	NPY Y1 blocker	NPY2 pot ag	NPY-Y1 PAM-ag	WT yeast gro inh
COCCN1C(=O)/C(=C/c2ccc(OCc3ccc(C(=O)O)cc3)c(OC)c2)SC1=Nc1ccccc1	8	7	-1	-3	8	59*
COc1ccc(Cc2nc3ccc(S(=O)(=O)N4CCOCC4)cc3[nH]2)cc1	1	1	0	-13	21	79*
CC[C@H](C)[C@H](NC(=O)c1ccccc1)C(=O)Nc1ccc(S(=O)(=O)Nc2cc(C)nc(C)n2)cc1	nt	nt	nt	2	-4	nt
CCC(CC)c1nnc(NC(=O)c2nc3nc(C)cc(C)n3n2)s1	1	3	-4	-1	2	-3
COc1cc(NC(=O)C(C)Oc2ccccc2)c(C(=O)O)cc1OC (configuration not stated)	2	9	9	-13	-31	7
COc1ccccc1Nc1cc(C)nc2c(C)ccc([N+](=O)[O-])c12	2	2	5	-13	-28	26
O=C(CSc1nnc(-c2cnccn2)n1Cc1ccco1)c1ccc(Cl)cc1	3	6	4	-4	-31	-1
CN(C)CC(C)(C)CNS(=O)(=O)c1ccc(Cl)cc1	1	nt	-2	-2	-12	18
COc1ccc(-c2cn(-c3ccc(OC)cc3)c3[n+]2-c2ccccc2CC3)cc1	0	5	8	16	-25	2
COC(=O)c1ccc(CSc2ncnc3sc(C)c(C)c23)o1	3	3	1	1	-16	4
CCOc1cc(NC(=O)c2ccccn2)c(OCC)cc1NC(=O)c1cccc(C)c1	9.6*	nt	0	3	-5	-9
CC1=C(OC(=O)c2ccccc2)C(C)(C)C(c2ccc(Br)cc2)OC1=O (configuration not stated)	3	6	1	-2	-8	66*
NS(=O)(=O)c1ccc(CCNC(=O)CN2CCN(c3ccccc3O)CC2)cc1	3	0	1	6	0	-3
CCOc1ccc2c(c1)-c1c(ssc1=S)C(C)(C)N2C(=O)CSC1=NCCS1	3	-5	-9	40*	49*	15
CCc1ccc(OCc2nc(-c3ccccn3)no2)c(Br)c1	0	5	-3	7	6	-19
O=C(Nc1cccc(C(=O)O)c1)/C(=C/c1ccc([N+](=O)[O-])cc1)NC(=O)c1ccccc1	9.9*	nt	1	-6	1	-12
Cc1ccc(NC2=C/C(=N\S(=O)(=O)c3cccs3)c3ccccc3C2=O)c(C)c1	4	-9	-15	62*	48*	96*
C#CCNC(=O)C1=C[C@H](c2ccc3c(c2)OCO3)[C@@H](CCCO)[C@H](OCC)O1	1	nt	-1	-13	-5	-20
COc1ccc(C(=O)NCc2ccc3c(c2)OCO3)cc1S(=O)(=O)N(C)Cc1ccccc1	9.6*	4	3	3	-17	7
Cc1ccc2oc3c(c(=O)c2c1)C(c1cccs1)N(CCCN(C)C)C3=O (configuration not stated)	nt	nt	nt	nt	nt	0
Cc1ccc(CN2CCN(/N=C/c3ccc(C(F)(F)F)cc3)CC2)c(C)c1	-1	5	2	0	2	64*
CN(C)S(=O)(=O)c1ccc(N2CCCC2)c(C(=O)Nc2nc3ccccc3s2)c1	4	4	4	-12	-11	8
